{"data": "Measured values gathered from unrelated publications", "target": "Protein kinase C alpha type (PRKCA, Homo sapiens, UniProt P17252)"}
{"SMILES": "Cc1cc(NC(=O)c2cccc3cc(-c4cccc5[nH]nc(N)c45)ccc23)ccc1F", "read-out": "enzyme activity", "mode": "inhibitor", "tested at": "0.1 µM", "endpoint": "activity vs control", "value": "95%"}
{"SMILES": "N#CCCc1ccc2c(c1)-c1[nH]c3ccc([N+](=O)[O-])cc3c1CC(=O)N2", "read-out": "cell-free assay", "tested at": "0.5 µM", "endpoint": "remaining signal", "value": "80.9%"}
{"SMILES": "COc1cc2ncnc(Nc3ccc(Oc4ccccc4)c(C)c3C)c2cc1OC", "read-out": "enzyme activity", "mode": "inhibitor", "tested at": "1 µM", "endpoint": "inhibition", "value": "8%"}
{"SMILES": "CCN(CC)CCNC(=O)c1c(C)[nH]c(/C=C2\\C(=O)Nc3ccc(F)cc32)c1C", "read-out": "enzyme activity", "mode": "inhibitor", "tested at": "1 µM", "endpoint": "remaining activity", "value": "102%"}
{"SMILES": "CN1CC(Oc2cnc(C#N)cc2-c2ccn3nc(NC(=O)C4CC4)cc3c2)C1", "read-out": "enzyme activity", "mode": "inhibitor", "tested at": "1 µM", "endpoint": "inhibition", "value": "2%"}
{"SMILES": "CNC(=O)c1cc(Oc2ccc(NC(=O)Nc3ccc(Cl)c(C(F)(F)F)c3)cc2)ccn1", "read-out": "cell-free assay", "tested at": "0.5 µM", "endpoint": "remaining signal", "value": "96.8%"}
{"SMILES": "C=CC(=O)Nc1cc(Nc2nccc(Nc3cc(Cl)c(F)cc3C(C)(C)O)n2)c(OC)cc1N1CC[C@@H](N(C)C)C1", "read-out": "enzyme activity", "mode": "inhibitor", "tested at": "1 µM", "endpoint": "inhibition", "value": "13%"}
{"SMILES": "CS(=O)(=O)Nc1cccc(-c2csc(NC(=O)CSc3nc4nccnc4c(=O)n3CCc3ccccc3)n2)c1", "read-out": "enzyme activity", "mode": "inhibitor", "tested at": "10 µM", "endpoint": "inhibition", "value": "1%"}
{"SMILES": "COc1cc(Nc2cnc(C#N)c(O[C@H](C)CN(C)C)n2)ncc1-c1cnn(C)c1", "read-out": "enzyme activity", "mode": "inhibitor", "technique": "radiometric", "tested at": "10 µM", "endpoint": "remaining activity", "value": "102%"}
{"SMILES": "Cc1sc(C(=O)NC2COC2)cc1-n1cc(NC(=O)Nc2c(F)cccc2Cl)cn1", "read-out": "enzyme activity", "mode": "inhibitor", "tested at": "10 µM", "endpoint": "remaining activity", "value": "95.9%"}
{"SMILES": "CC(C)c1ccc(NC(=O)c2cccs2)c(-c2nc3ccccc3[nH]c2=O)c1", "read-out": "enzyme activity", "mode": "inhibitor", "tested at": "1 µM", "endpoint": "activity vs control", "value": "100%"}
{"SMILES": "CC(C)(C)c1nc2c(s1)c1nc(N)ncc1c1ccc(NS(=O)(=O)c3c(F)cccc3F)c(F)c12", "read-out": "enzyme activity", "mode": "inhibitor", "technique": "radiometric", "tested at": "1 µM", "endpoint": "remaining activity", "value": "107%"}
{"SMILES": "CCN(CC)c1ccc(C2=NNC(=O)CC2C)cc1[N+](=O)[O-] (stereo not shown)", "read-out": "enzyme activity", "mode": "inhibitor", "tested at": "10 µM", "endpoint": "remaining activity", "value": "21%"}
{"SMILES": "Cc1[nH]c(/C=C2\\C(=O)Nc3ccc(F)cc32)c(C)c1C(=O)N[C@H]1CCN(C(=O)N(C)C)C1", "read-out": "enzyme activity", "mode": "inhibitor", "tested at": "0.1 µM", "endpoint": "remaining activity", "value": "108%"}
{"SMILES": "CN(c1ncccc1CNc1nc(Nc2ccc3c(c2)CC(=O)N3)ncc1C(F)(F)F)S(C)(=O)=O", "read-out": "enzyme activity", "mode": "inhibitor", "tested at": "1 µM", "endpoint": "inhibition", "value": "28.4%"}
{"SMILES": "CN(C)CCCn1cc(C2=C(c3c[nH]c4ccccc34)C(=O)NC2=O)c2ccccc21", "read-out": "cell-free assay", "tested at": "0.5 µM", "endpoint": "remaining signal", "value": "6.27%"}
{"SMILES": "Oc1cccc(-c2nc(N3CCOCC3)c3oc4ncccc4c3n2)c1", "read-out": "enzyme activity", "mode": "inhibitor", "tested at": "10 µM", "endpoint": "remaining activity", "value": "93%"}
{"SMILES": "FC(F)(F)Oc1cccc(-c2cnc3ccc(-c4ccncc4)nn23)c1", "read-out": "enzyme activity", "mode": "inhibitor", "technique": "radiometric", "tested at": "5 µM", "endpoint": "activity vs control", "value": "91%"}
{"SMILES": "Cc1ccc(Nc2nccc(N(C)c3ccc4c(C)n(C)nc4c3)n2)cc1S(N)(=O)=O", "read-out": "enzyme activity", "mode": "inhibitor", "tested at": "10 µM", "endpoint": "inhibition", "value": "10%"}
{"SMILES": "Cn1c(=O)n(-c2ccc(C(C)(C)C#N)cc2)c2c3cc(-c4cnc5ccccc5c4)ccc3ncc21", "read-out": "enzyme activity", "mode": "inhibitor", "tested at": "10 µM", "endpoint": "remaining activity", "value": "87%"}
{"SMILES": "Cc1ccc(C(=O)NCc2ccsc2)cc1C#Cc1cn(C(C)C)c2ncnc(N)c12", "read-out": "enzyme activity", "mode": "inhibitor", "tested at": "1 µM", "endpoint": "activity vs control", "value": "92%"}
{"SMILES": "O=C(Nc1cnn(-c2csc(C(=O)NC3COC3)c2)c1)Nc1c(F)cccc1Cl", "read-out": "enzyme activity", "mode": "inhibitor", "tested at": "5 µM", "endpoint": "remaining activity", "value": "90.7%"}
